# Test results as given in ChEMBL document CHEMBL4257484, “Membrane-active antimicrobial poly(amino-modified alkyl) β-cyclodextrins synthesized via click reactions” (Medchemcomm, 2018).
# Legend:
# Streptococcus agalactiae = assay: Antibacterial activity against drug-resistant Streptococcus agalactiae B1 after 18 to 20 hrs by agar dilution method; type: functional
# Procedure, shortened: (§1)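 Agar dilution per CLSI. Overnight broth cultures were diluted 100-fold, and one loopful (about 10^5 to 10^4 CFU) was spotted onto agar plates containing the CD. Growth was scored after 18–20 h at 37 °C. MIC values are in µM.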
# [1] = Hemolytic activity in rabbit RBC at 5 uM after 20 mins relative to control; type: ADME, cell-based, Oryctolagus cuniculus, Erythrocyte; conditions: rabbit red blood cells (erythrocytes), read-out: Activity
# Procedure, shortened: (§2)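 Rabbit erythrocytes suspended in 150 mM NaCl/10 mM Hepes-NaOH, pH 7.4, at 0.5% hematocrit (final) and incubated with compound at 37 °C. The table footnote gives 20 min; the methods section gives 30 min. Hemolysis was read as absorbance at 540 nm, with 50 µM lysolecithin defining 100% hemolysis.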
# Pseudomonas aeruginosa = assay: Antibacterial activity against drug-sensitive Pseudomonas aeruginosa PAO1 after 20 hrs by liquid microdilution method; type: functional; conditions: PAO1, 20 h
# Procedure, shortened: (§3)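 Two-fold serial dilutions of compound in Mueller–Hinton broth, inoculated with 1 × 10^4 cells and cultured at 37 °C for 20 h in microtiter wells.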
# [2] = Hemolytic activity in rabbit RBC at 50 uM after 20 mins relative to control; type: ADME, cell-based, Oryctolagus cuniculus, Erythrocyte; conditions: rabbit red blood cells (erythrocytes), read-out: Activity; procedure, shortened: as §2
# Escherichia coli = assay: Antibacterial activity against drug-sensitive Escherichia coli K-12 W3110 after 20 hrs by liquid microdilution method; type: functional; conditions: K-12 substr. W3110, 20 h; procedure, shortened: as §3
# [3] = Hemolytic activity in rabbit RBC at 20 uM after 20 mins relative to control; type: ADME, cell-based, Oryctolagus cuniculus, Erythrocyte; conditions: rabbit red blood cells (erythrocytes), read-out: Activity; procedure, shortened: as §2
# Staphylococcus aureus [4] = assay: Antibacterial activity against methicillin-resistant Staphylococcus aureus MS29202 after 18 to 20 hrs by agar dilution method; type: functional; procedure, shortened: as §1
# [5] = Lipophilicity, log P of the compound; type: physicochemical; conditions: octanol/water
# Staphylococcus aureus [6] = assay: Antibacterial activity against methicillin-sensitive Staphylococcus aureus FDA 209P after 20 hrs by liquid microdilution method; type: functional; procedure, shortened: as §3
# Bacillus subtilis = assay: Antibacterial activity against drug-sensitive Bacillus subtilis 168 after 20 hrs by liquid microdilution method; type: functional; conditions: subsp. subtilis str. 168, 20 h; procedure, shortened: as §3
# [7] = Hemolytic activity in rabbit RBC at 2 uM after 20 mins relative to control; type: ADME, cell-based, Oryctolagus cuniculus, Erythrocyte; conditions: rabbit red blood cells (erythrocytes), read-out: Activity; procedure, shortened: as §2
# Enterococcus faecium = assay: Antibacterial activity against drug-resistant Enterococcus faecium MS29120 after 18 to 20 hrs by agar dilution method; type: functional; procedure, shortened: as §1
# [8] = Hemolytic activity in rabbit RBC at 10 uM after 20 mins relative to control; type: ADME, cell-based, Oryctolagus cuniculus, Erythrocyte; conditions: rabbit red blood cells (erythrocytes), read-out: Activity; procedure, shortened: as §2
# Enterococcus faecalis [9] = assay: Antibacterial activity against drug-resistant Enterococcus faecalis MS29030 after 18 to 20 hrs by agar dilution method; type: functional; procedure, shortened: as §1
# Enterococcus faecalis [10] = assay: Antibacterial activity against vancomycin-resistant Enterococcus faecalis MS29016 after 18 to 20 hrs by agar dilution method; type: functional; procedure, shortened: as §1
# Salmonella typhimurium = assay: Antibacterial activity against drug-sensitive Salmonella typhimurium LT2 after 20 hrs by liquid microdilution method; type: functional, Salmonella enterica subsp. enterica serovar Typhimurium; conditions: Salmonella enterica, LT2, 20 h; procedure, shortened: as §3
# [11] = Hemolytic activity in rabbit RBC at 1 uM after 20 mins relative to control; type: ADME, cell-based, Oryctolagus cuniculus, Erythrocyte; conditions: rabbit red blood cells (erythrocytes), read-out: Activity; procedure, shortened: as §2
Compound,MIC (Streptococcus agalactiae),"hemolysis at 20 min, 5 µM [1]",MIC (Pseudomonas aeruginosa),"hemolysis at 20 min, 50 µM [2]",MIC (Escherichia coli),"hemolysis at 20 min, 20 µM [3]",MIC (Staphylococcus aureus [4]),logP [5],MIC (Staphylococcus aureus [6]),MIC (Bacillus subtilis),"hemolysis at 20 min, 2 µM [7]",MIC (Enterococcus faecium),"hemolysis at 20 min, 10 µM [8]",MIC (Enterococcus faecalis [9]),MIC (Enterococcus faecalis [10]),MIC (Salmonella typhimurium),"hemolysis at 20 min, 1 µM [11]"
O[C@@H]1[C@@H](O)[C@H]2O[C@H]3[C@H](O)[C@@H](O)[C@@H](O[C@H]4[C@H](O)[C@@H](O)[C@@H](O[C@H]5[C@H](O)[C@@H](O)[C@@H](O[C@H]6[C@H](O)[C@@H](O)[C@@H](O[C@H]7[C@H](O)[C@@H](O)[C@@H](O[C@H]8[C@H](O)[C@@H](O)[C@@H](O[C@@H]1[C@@H](Cn1cc(CNCC9CCCCC9)nn1)O2)O[C@@H]8Cn1cc(CNCC2CCCCC2)nn1)O[C@@H]7Cn1cc(CNCC2CCCCC2)nn1)O[C@@H]6Cn1cc(CNCC2CCCCC2)nn1)O[C@@H]5Cn1cc(CNCC2CCCCC2)nn1)O[C@@H]4Cn1cc(CNCC2CCCCC2)nn1)O[C@@H]3Cn1cc(CNCC2CCCCC2)nn1,40 µM,13%,20 µM,107%,5 µM,78%,40 µM,-0.16,3 to 10 µM,3 µM,0%,20 µM,38%,> 40 µM,40 µM,10 µM,0%
NC(Cc1ccccc1)c1cn(C[C@H]2O[C@@H]3O[C@H]4[C@H](O)[C@@H](O)[C@@H](O[C@H]5[C@H](O)[C@@H](O)[C@@H](O[C@H]6[C@H](O)[C@@H](O)[C@@H](O[C@H]7[C@H](O)[C@@H](O)[C@@H](O[C@H]8[C@H](O)[C@@H](O)[C@@H](O[C@H]9[C@H](O)[C@@H](O)[C@@H](O[C@H]2[C@H](O)[C@H]3O)O[C@@H]9Cn2cc(C(N)Cc3ccccc3)nn2)O[C@@H]8Cn2cc(C(N)Cc3ccccc3)nn2)O[C@@H]7Cn2cc(C(N)Cc3ccccc3)nn2)O[C@@H]6Cn2cc(C(N)Cc3ccccc3)nn2)O[C@@H]5Cn2cc(C(N)Cc3ccccc3)nn2)O[C@@H]4Cn2cc(C(N)Cc3ccccc3)nn2)nn1 (some centres not stated),21 µM,3%,> 41 µM,4%,21 µM,4%,41 µM,-0.67,21 µM,5 µM,4%,21 µM,6%,> 41 µM,> 41 µM,> 41 µM,5%
CCC(CC)CNCc1cn(C[C@H]2O[C@@H]3O[C@H]4[C@H](O)[C@@H](O)[C@@H](O[C@H]5[C@H](O)[C@@H](O)[C@@H](O[C@H]6[C@H](O)[C@@H](O)[C@@H](O[C@H]7[C@H](O)[C@@H](O)[C@@H](O[C@H]8[C@H](O)[C@@H](O)[C@@H](O[C@H]9[C@H](O)[C@@H](O)[C@@H](O[C@H]2[C@H](O)[C@H]3O)O[C@@H]9Cn2cc(CNCC(CC)CC)nn2)O[C@@H]8Cn2cc(CNCC(CC)CC)nn2)O[C@@H]7Cn2cc(CNCC(CC)CC)nn2)O[C@@H]6Cn2cc(CNCC(CC)CC)nn2)O[C@@H]5Cn2cc(CNCC(CC)CC)nn2)O[C@@H]4Cn2cc(CNCC(CC)CC)nn2)nn1,3 µM,3%,42 µM,12%,10 µM,8%,21 µM,-0.08,3 to 5 µM,3 µM,1%,10 µM,8%,> 42 µM,21 µM,42 µM,5%
NCCCCCCCc1cn(C[C@H]2O[C@@H]3O[C@H]4[C@H](O)[C@@H](O)[C@@H](O[C@H]5[C@H](O)[C@@H](O)[C@@H](O[C@H]6[C@H](O)[C@@H](O)[C@@H](O[C@H]7[C@H](O)[C@@H](O)[C@@H](O[C@H]8[C@H](O)[C@@H](O)[C@@H](O[C@H]9[C@H](O)[C@@H](O)[C@@H](O[C@H]2[C@H](O)[C@H]3O)O[C@@H]9Cn2cc(CCCCCCCN)nn2)O[C@@H]8Cn2cc(CCCCCCCN)nn2)O[C@@H]7Cn2cc(CCCCCCCN)nn2)O[C@@H]6Cn2cc(CCCCCCCN)nn2)O[C@@H]5Cn2cc(CCCCCCCN)nn2)O[C@@H]4Cn2cc(CCCCCCCN)nn2)nn1,42 µM,4%,> 42 µM,3%,> 42 µM,4%,42 µM,-0.43,3 to 21 µM,5 µM,1%,21 µM,3%,> 42 µM,> 42 µM,> 42 µM,3%
NC(CCc1ccccc1)c1cn(C[C@H]2O[C@@H]3O[C@H]4[C@H](O)[C@@H](O)[C@@H](O[C@H]5[C@H](O)[C@@H](O)[C@@H](O[C@H]6[C@H](O)[C@@H](O)[C@@H](O[C@H]7[C@H](O)[C@@H](O)[C@@H](O[C@H]8[C@H](O)[C@@H](O)[C@@H](O[C@H]9[C@H](O)[C@@H](O)[C@@H](O[C@H]2[C@H](O)[C@H]3O)O[C@@H]9Cn2cc(C(N)CCc3ccccc3)nn2)O[C@@H]8Cn2cc(C(N)CCc3ccccc3)nn2)O[C@@H]7Cn2cc(C(N)CCc3ccccc3)nn2)O[C@@H]6Cn2cc(C(N)CCc3ccccc3)nn2)O[C@@H]5Cn2cc(C(N)CCc3ccccc3)nn2)O[C@@H]4Cn2cc(C(N)CCc3ccccc3)nn2)nn1 (some centres not stated),20 µM,17%,> 40 µM,113%,20 µM,94%,20 µM,-0.25,20 µM,5 µM,6%,20 µM,47%,40 µM,40 µM,> 40 µM,4%
CCCCCCC(N)c1cn(C[C@H]2O[C@@H]3O[C@H]4[C@H](O)[C@@H](O)[C@@H](O[C@H]5[C@H](O)[C@@H](O)[C@@H](O[C@H]6[C@H](O)[C@@H](O)[C@@H](O[C@H]7[C@H](O)[C@@H](O)[C@@H](O[C@H]8[C@H](O)[C@@H](O)[C@@H](O[C@H]9[C@H](O)[C@@H](O)[C@@H](O[C@H]2[C@H](O)[C@H]3O)O[C@@H]9Cn2cc(C(N)CCCCCC)nn2)O[C@@H]8Cn2cc(C(N)CCCCCC)nn2)O[C@@H]7Cn2cc(C(N)CCCCCC)nn2)O[C@@H]6Cn2cc(C(N)CCCCCC)nn2)O[C@@H]5Cn2cc(C(N)CCCCCC)nn2)O[C@@H]4Cn2cc(C(N)CCCCCC)nn2)nn1 (some centres not stated),10 µM,101%,21 µM,118%,10 µM,113%,10 µM,-0.18,3 to 10 µM,5 µM,37%,21 µM,109%,42 µM,21 µM,10 µM,10%
